Assay results published in ChEMBL document CHEMBL3856275, “Discovery of Second Generation Reversible Covalent DPP1 Inhibitors Leading to an Oxazepane Amidoacetonitrile Based Clinical Candidate (AZD7986)” (J Med Chem, 2016).

Legend:
[1] = Intrinsic clearance in rat hepatocytes assessed per 10^6 cells at 1 uM after 10 to 90 mins by LC-MS/MS method; assay type: ADME, cell-based, Hepatocyte
[2] = Intrinsic clearance in human hepatocytes assessed per 10^6 cells at 1 uM after 10 to 90 mins by LC-MS/MS method; assay type: ADME, cell-based, Hepatocyte
[3] = Protein binding in dog plasma at 10 uM after 6 hrs by LC-MS/MS method; assay type: ADME, cell-free, Canis lupus familiaris; conditions: read-out: PPB (converted)
[4] = Oral bioavailability in Han Wistar rat at 3 mg/kg; assay type: ADME, organism-based; conditions: in vivo
How it was run: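 Han Wistar rat PK with 1 mg/kg iv and 3 mg/kg po doses, both in pH3 buffer. Clearance is given in ml/min/kg, Vss in L/kg and t1/2 in h.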

[5] = Clearance in Beagle dog at 1 mg/kg, iv and 2 mg/kg, po; assay type: ADME, organism-based, Canis lupus familiaris; conditions: in vivo
[6] = Half life in Beagle dog at 1 mg/kg, iv and 2 mg/kg, po; assay type: ADME, organism-based, Canis lupus familiaris; conditions: in vivo
[7] = target: T1, Dipeptidyl peptidase 1 (Mus musculus, UniProt P97821); assay: Inhibition of mouse DPP1 using Gly-Arg-AMC as substrate preincubated for 30 mins followed by substrate addition by fluorometric assay
T1 sequence (P97821 whole entry): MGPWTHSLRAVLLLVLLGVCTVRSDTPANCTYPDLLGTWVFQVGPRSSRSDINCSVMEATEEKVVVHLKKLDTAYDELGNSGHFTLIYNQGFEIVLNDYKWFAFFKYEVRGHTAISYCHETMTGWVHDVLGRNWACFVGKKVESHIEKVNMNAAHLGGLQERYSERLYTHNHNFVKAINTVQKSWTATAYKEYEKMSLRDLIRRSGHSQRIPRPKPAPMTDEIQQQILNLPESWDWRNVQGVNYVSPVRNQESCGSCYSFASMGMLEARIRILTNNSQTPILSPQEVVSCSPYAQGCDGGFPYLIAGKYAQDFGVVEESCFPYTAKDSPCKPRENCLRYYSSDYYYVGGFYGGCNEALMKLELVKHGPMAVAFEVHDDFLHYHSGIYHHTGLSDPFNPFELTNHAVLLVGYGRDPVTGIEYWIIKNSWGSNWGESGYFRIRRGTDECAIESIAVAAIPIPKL
How it was run: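 Recombinant mouse DPP1 enzyme, tested under the same conditions as the human assay. Fluorometric assay in piperazine-based buffer.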

[8] = target: Dipeptidyl peptidase 1 (Canis lupus familiaris, UniProt O97578); assay: Inhibition of dog DPP1 using Gly-Arg-AMC as substrate preincubated for 30 mins followed by substrate addition by fluorometric assay
How it was run: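 Recombinant dog DPP1 enzyme, run under the same conditions as the human isolated-enzyme assay in a piperazine-based buffer. Compound and enzyme pre-incubated 30 min at rt. Fluorescent dipeptide substrate Gly-Arg-AMC then added and fluorescence read. pIC50 obtained by curve fitting.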

[9] = target: Procathepsin L (Homo sapiens, UniProt P07711); assay: Inhibition of human recombinant cathepsin L
[10] = target: T2, Cathepsin E (Homo sapiens, UniProt P14091); assay: Inhibition of human recombinant cathepsin E
T2 sequence (P14091 whole entry): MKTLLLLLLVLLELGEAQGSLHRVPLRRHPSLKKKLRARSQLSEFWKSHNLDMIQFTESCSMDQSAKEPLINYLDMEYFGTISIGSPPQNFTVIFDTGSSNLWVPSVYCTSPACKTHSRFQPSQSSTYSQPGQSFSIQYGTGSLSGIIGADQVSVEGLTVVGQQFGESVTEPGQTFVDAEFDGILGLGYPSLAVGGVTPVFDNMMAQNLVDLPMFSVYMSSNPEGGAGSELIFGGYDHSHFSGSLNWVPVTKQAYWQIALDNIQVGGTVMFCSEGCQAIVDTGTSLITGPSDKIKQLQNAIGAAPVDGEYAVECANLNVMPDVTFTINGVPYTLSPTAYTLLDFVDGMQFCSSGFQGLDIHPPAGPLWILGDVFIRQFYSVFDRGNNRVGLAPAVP

[11] = target: Cathepsin Z (Homo sapiens, UniProt Q9UBR2); assay: Inhibition of human recombinant cathepsin Z
[12] = target: T3, Cathepsin G (Homo sapiens, UniProt P08311); assay: Inhibition of human recombinant cathepsin G
T3 sequence (P08311 whole entry): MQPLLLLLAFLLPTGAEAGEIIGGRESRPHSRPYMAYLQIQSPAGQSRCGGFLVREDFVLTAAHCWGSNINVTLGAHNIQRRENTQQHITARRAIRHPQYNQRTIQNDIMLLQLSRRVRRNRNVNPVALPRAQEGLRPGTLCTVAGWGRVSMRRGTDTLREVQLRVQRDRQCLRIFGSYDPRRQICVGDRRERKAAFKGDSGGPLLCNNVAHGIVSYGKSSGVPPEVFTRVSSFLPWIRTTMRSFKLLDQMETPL

[13] = test system: Rattus norvegicus; assay: In vivo inhibition of DPP1 in po dosed naive rat assessed as inactivation of neutrophil elastase in bone marrow cell lysates administered as bid for 8 days; assay type: functional, organism-based
[14] = Intrinsic clearance in human liver microsomes at 1 uM after 5 to 30 mins by LC-MS/MS method; assay type: ADME; conditions: read-out: CLH
How it was run: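 Human liver microsome stability, with intrinsic clearance given in µL/min/mg.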

[15] = Intrinsic clearance in human hepatocytes at 1 uM after 5 to 120 mins by LC-MS/MS method; assay type: ADME, cell-based, Hepatocyte
How it was run: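 Intrinsic clearance in human hepatocytes, given in µL/min/10^6 cells.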

[16] = Half life in Sprague-Dawley rat at 1 mg/kg, iv or 3 mg/kg, po; assay type: ADME, organism-based; conditions: in vivo
[17] = Oral bioavailability in Sprague-Dawley rat at 3 mg/kg; assay type: ADME, organism-based; conditions: in vivo

Sequence of Cathepsin Z (Q9UBR2 whole entry): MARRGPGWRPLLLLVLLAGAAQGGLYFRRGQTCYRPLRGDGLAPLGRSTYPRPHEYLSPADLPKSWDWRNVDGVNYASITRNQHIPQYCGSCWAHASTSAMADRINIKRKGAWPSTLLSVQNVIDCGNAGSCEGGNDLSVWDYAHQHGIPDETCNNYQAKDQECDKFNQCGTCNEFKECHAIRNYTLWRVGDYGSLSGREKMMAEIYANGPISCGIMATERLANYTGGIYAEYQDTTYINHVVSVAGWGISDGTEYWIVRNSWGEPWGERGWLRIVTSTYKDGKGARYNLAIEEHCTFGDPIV
Sequence of Dipeptidyl peptidase 1 (Canis lupus familiaris, UniProt O97578) (O97578 1-109 limits assumed): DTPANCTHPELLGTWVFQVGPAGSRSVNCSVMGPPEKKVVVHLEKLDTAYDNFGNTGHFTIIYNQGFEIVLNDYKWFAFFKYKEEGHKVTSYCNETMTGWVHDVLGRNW
Sequence of Dipeptidyl peptidase 1 (Canis lupus familiaris, UniProt O97578) (O97578 200-366 limits assumed): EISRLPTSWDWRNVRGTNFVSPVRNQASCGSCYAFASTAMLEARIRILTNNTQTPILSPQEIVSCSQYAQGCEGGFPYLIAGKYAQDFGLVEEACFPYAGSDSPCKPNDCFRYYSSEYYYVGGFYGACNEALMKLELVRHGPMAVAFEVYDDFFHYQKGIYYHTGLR
Sequence of Dipeptidyl peptidase 1 (Canis lupus familiaris, UniProt O97578) (O97578 367-435 limits assumed): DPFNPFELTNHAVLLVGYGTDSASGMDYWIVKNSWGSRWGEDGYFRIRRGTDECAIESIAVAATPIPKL
Sequence of Procathepsin L (P07711 whole entry): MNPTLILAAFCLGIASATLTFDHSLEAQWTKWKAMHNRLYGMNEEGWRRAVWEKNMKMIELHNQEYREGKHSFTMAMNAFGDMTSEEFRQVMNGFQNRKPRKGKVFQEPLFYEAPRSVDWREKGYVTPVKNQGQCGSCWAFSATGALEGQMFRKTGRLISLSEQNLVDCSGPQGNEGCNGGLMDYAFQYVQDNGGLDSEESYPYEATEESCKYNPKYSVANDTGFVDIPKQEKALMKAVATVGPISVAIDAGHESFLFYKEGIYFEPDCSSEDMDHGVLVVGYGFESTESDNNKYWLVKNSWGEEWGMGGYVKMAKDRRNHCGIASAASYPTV

- CLH [1]: < 3.5 µL/min/10^6 cells
- intrinsic clearance (CLint) [2]: < 3.5 µL/min/10^6 cells
- fraction unbound at 6 h, 10 µM [3]: 0.3
- bioavailability [4]: 75%
- clearance [5]: 8 mL/min/kg
- half-life [6]: 18 h
- IC50 [7]: 0.0251 µM
- IC50 [8]: 0.0158 µM
- IC50 [9]: > 20 µM
- IC50 [10]: > 20 µM
- IC50 [11]: > 20 µM
- IC50 [12]: > 20 µM
- microsomal CLint at 1 µM [14]: < 3 µL/min/mg
- CLH [15]: < 1 µL/min/1e6 cells
- half-life [16]: 7 h
- bioavailability [17]: 30%
SMILES: Cn1c(=O)oc2ccc(-c3ccc(C[C@@H](C#N)NC(=O)[C@@H]4CNCCCO4)cc3)cc21 [BRENSOCATIB]
- inhibition [13]: Dose-dependent effect
